BindingDB's records for doi:10.1021/acs.jmedchem.7b01557 (University of Colorado, 2018)

Target: T1, Toll-like receptor 7 (Homo sapiens, UniProt Q9NYK1)
T1 sequence (Q9NYK1 whole entry): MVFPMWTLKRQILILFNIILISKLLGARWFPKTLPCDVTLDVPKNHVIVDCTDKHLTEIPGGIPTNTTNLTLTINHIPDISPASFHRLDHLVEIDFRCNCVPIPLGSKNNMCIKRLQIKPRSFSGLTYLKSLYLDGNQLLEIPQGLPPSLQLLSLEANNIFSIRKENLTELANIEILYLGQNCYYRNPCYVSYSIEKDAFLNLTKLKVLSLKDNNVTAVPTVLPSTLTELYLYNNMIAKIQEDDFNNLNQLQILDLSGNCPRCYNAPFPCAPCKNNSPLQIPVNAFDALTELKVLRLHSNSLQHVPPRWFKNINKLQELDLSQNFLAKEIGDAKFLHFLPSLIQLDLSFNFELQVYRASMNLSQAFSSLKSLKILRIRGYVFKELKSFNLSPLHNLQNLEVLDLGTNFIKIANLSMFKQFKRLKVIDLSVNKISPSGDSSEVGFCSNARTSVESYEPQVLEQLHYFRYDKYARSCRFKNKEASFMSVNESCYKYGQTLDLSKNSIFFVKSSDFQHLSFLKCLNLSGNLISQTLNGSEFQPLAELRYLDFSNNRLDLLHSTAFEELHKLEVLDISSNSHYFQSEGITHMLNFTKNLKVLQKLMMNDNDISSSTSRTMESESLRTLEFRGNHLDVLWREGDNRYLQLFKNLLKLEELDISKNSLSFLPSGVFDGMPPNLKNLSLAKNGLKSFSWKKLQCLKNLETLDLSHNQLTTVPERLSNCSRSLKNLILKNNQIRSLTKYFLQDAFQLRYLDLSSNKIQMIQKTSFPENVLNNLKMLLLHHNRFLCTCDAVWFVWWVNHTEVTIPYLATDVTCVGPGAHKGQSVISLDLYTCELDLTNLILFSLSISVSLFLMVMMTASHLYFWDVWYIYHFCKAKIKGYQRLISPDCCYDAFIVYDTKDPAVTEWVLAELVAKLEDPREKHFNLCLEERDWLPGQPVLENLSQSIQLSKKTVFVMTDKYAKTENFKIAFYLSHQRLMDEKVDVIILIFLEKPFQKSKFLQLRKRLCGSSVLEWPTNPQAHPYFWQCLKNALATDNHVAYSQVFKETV
Assay: Antagonist activity at human TLR7 expressed in HEK293 cells assessed as inhibition of R848-induced NF-kappaB activation-mediated SEAP production after 24 hrs by Quanti-blue-based assay
How it was run: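 HEK293 cells stably carrying a human TLR plus an NF-κB-driven SEAP reporter, seeded 5×10^4/well for 24 h at 37 °C, then stimulated: Pam3CSK4 100 µg/mL (TLR1/2), Pam2CSK4 100 µg/mL, poly I:C 5 µg/mL (TLR3), LPS 20 ng/mL (TLR4), flagellin 100 ng/mL (TLR5), R848 1 µg/mL (TLR7, TLR8), CpG-ODN2006 1 µg/mL (TLR9). After 24 h with compound, supernatant mixed with QUANTI-Blue, 1 h 37 °C, OD 620 nm.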

Row | SMILES | IC50
1 | Nc1nccnc1C(=O)NNC(=O)c1ccc(C(F)(F)F)cc1 | 25 µM
2 | CC(C)c1nc(C(=O)NNC(=O)c2ccccn2)cs1 | 14 µM
3 | O=C(NNC(=O)c1ccccn1)c1ccc(OC(F)(F)F)cc1 | 22 µM
4 | O=C(NNC(=O)c1ccccn1)c1ccc(Br)cc1 | 17 µM
5 | O=C(NNC(=O)c1ccccn1)c1cccc(C(F)(F)F)c1 | 15 µM
6 | O=C(NNC(=O)c1ncccc1O)c1cccc(C(F)(F)F)c1 | 14.2 µM
7 | O=C(NNC(=O)c1csc(-c2cccc(F)c2)n1)c1ccccn1 | 2.6 µM
8 | O=C(NNC(=O)c1csc(-c2ccc(Cl)cc2Cl)n1)c1ccccn1 | 0.26 µM
9 | O=C(NNC(=O)c1csc(-c2ccc(F)cc2)n1)c1ccccn1 | 4.4 µM
10 | Cc1ccc(-c2nc(C(=O)NNC(=O)c3ccccn3)cs2)cc1 | 1.83 µM
11 | O=C(NNC(=O)c1csc(-c2ccc(C(F)(F)F)cc2)n1)c1ccccn1 | 0.99 µM
12 | Cc1nc(C(=O)NNC(=O)c2cccc(Cl)c2)cs1 | 60 µM
13 | O=C(NNC(=O)c1ncccc1O)c1ccc(Cl)cc1 | 27.8 µM
14 | O=C(NNC(=O)c1ncccc1O)c1ccc(C(F)(F)F)cc1 | 13.4 µM
15 | O=C(NNC(=O)c1ncccc1O)c1ccc(Br)cc1 | 17.3 µM
16 | Nc1nccnc1C(=O)NNC(=O)c1cccc(C(F)(F)F)c1 | 38 µM
17 | CN(C)c1ccc(-c2nc(C(=O)NNC(=O)c3ccccn3)cs2)cc1 | 1.9 µM
18 | CCc1ccc(-c2nc(C(=O)NNC(=O)c3ccccn3)cs2)cc1 | 2.4 µM

The remaining compounds from weak to strong by IC50, led by results:

Row | IC50 | SMILES
19 | 44.8 µM | Cc1nc(C(=O)NNC(=O)c2ccc(Cl)cc2)cs1
20 | 30 µM | Cc1nc(C(=O)NNC(=O)c2ccccn2)cs1
21 | 27 µM | Nc1nccnc1C(=O)NNC(=O)c1ccc(OC(F)(F)F)cc1
22 | 24.7 µM | O=C(NNC(=O)c1ccccn1)c1ccc(Cl)cc1
23 | 23.2 µM | O=C(NNC(=O)c1csc(-c2cccnc2)n1)c1ccccn1
24 | 17 µM | O=C(NNC(=O)c1ccccn1)c1ccc(C(F)(F)F)cc1
25 | 16 µM | Nc1cccnc1C(=O)NNC(=O)c1cccc(C(F)(F)F)c1
26 | 7.9 µM | O=C(NNC(=O)c1ncccc1O)c1ccc(OC(F)(F)F)cc1
27 | 5.8 µM | O=C(NNC(=O)c1csc(-c2ccccc2)n1)c1ccccn1
28 | 3.9 µM | COc1ccc(-c2nc(C(=O)NNC(=O)c3ccccn3)cs2)cc1OC
29 | 3.09 µM | COc1ccc(-c2nc(C(=O)NNC(=O)c3ccccn3)cs2)cc1
30 | 2.1 µM | O=C(NNC(=O)c1csc(-c2ccc(Cl)cc2)n1)c1ccccn1
31 | 1.02 µM | O=C(NNC(=O)c1csc(-c2cccc(C(F)(F)F)c2)n1)c1ccccn1
32 | 1 µM | O=C(NNC(=O)c1csc(-c2cccc(Cl)c2)n1)c1ccccn1
33 | 0.9 µM | O=C(NNC(=O)c1csc(-c2cccc(Br)c2)n1)c1ccccn1
34 | 0.5 µM | O=C(NNC(=O)c1csc(-c2cccc(Cl)c2Cl)n1)c1ccccn1
35 | 0.44 µM | O=C(NNC(=O)c1csc(-c2cc(Cl)cc(Cl)c2)n1)c1ccccn1
